Results: ChEMBL document CHEMBL5316351, “Development of a Covalent Inhibitor of c-Jun N-Terminal Protein Kinase (JNK) 2/3 with Selectivity over JNK1” (J Med Chem, 2023)
The source made the active and inactive calls. No cut-off for these calls is given here.

Legend:
[1] = molecular target: Mitogen-activated protein kinase 8 (Homo sapiens, UniProt P45983); assay: Inhibition of His-tagged human recombinant JNK1 expressed in insect cells incubated for 1 hr in presence of ATP by Z'-Lyte assay; design: species or system Insect cell
[2] = molecular target: T1, Mitogen-activated protein kinase 9 (Homo sapiens, UniProt P45984); assay: Inhibition of His-tagged human recombinant JNK2 expressed in baculovirus expression system incubated for 1 hr in presence of ATP by Z'-Lyte assay
Target sequence in this assay (P45984 whole entry): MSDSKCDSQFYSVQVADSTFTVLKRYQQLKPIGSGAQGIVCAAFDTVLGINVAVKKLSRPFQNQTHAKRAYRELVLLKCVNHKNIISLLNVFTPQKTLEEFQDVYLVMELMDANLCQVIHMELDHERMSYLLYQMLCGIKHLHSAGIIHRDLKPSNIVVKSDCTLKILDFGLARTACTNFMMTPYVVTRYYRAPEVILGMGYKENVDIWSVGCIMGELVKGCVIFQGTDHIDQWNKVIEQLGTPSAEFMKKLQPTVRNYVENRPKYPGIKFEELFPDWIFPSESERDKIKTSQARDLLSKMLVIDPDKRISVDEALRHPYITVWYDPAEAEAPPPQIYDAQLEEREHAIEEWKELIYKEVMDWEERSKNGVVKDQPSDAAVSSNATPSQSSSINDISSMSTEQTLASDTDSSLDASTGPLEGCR

[3] = species: Homo sapiens; assay: Selectivity ratio of IC50 for His-tagged human recombinant JNK1 expressed in insect cells to His-tagged human recombinant JNK2 expressed in baculovirus expression system
Outline: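 Z′-Lyte kinase assays of JNK1 and JNK2 with 100 μM ATP and 1 h compound incubation. Fixed time point IC50 was determined in duplicate. The selectivity ratio is JNK1 IC50 over JNK2 IC50.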

[4] = Antiproliferative activity against human HAP1 cells assessed as inhibition of cell growth incubated for 3 days by CellTiter-Glo luminescent assay; type: functional, cell-based; conditions: HAP1, 72 h
[5] = tested on: MM1.S; assay: Induction of apoptosis in human MM1.S cells assessed as increase in PARP cleavage at 0.5 to 2.5 uM incubated for 24 hrs by immunoblot analysis; type: functional, cell-based; conditions: dose 0.5-2.5 µM
[6] = tested on: MM1.S; assay: Induction of apoptosis in human MM1.S cells assessed as increase in caspase-3 cleavage at 0.5 to 2.5 uM incubated for 24 hrs by immunoblot analysis; type: functional, cell-based; conditions: dose 0.5-2.5 µM
[7] = tested on: MM1.S; assay: Induction of apoptosis in human MM1.S cells at 250 nM by AnnexinV/PI staining based flow cytometry; type: functional, cell-based
[8] = tested on: ANBL-6; assay: Antiproliferative activity against wild type human ANBL-6 cells assessed as inhibition of cell growth incubated for 72 hrs by CellTiter-Glo luminescent assay; type: functional, cell-based
[9] = tested on: ANBL-6; assay: Antiproliferative activity against Bortezomib-resistant human ANBL-6 cells assessed as inhibition of cell growth incubated for 72 hrs by CellTiter-Glo luminescent assay; type: functional, cell-based
[10] = molecular target: T1, Mitogen-activated protein kinase 9; assay: Covalent binding affinity to JNK2 in human MM1.S cells incubated for 6 hrs by biotin-JNK-IN-7 probe based pull-down competition based analysis; type: cell-based
Outline: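 MM.1S cells exposed to compound or DMSO 6 h; lysed in HEPES pH 7.4/NP-40 buffer; lysates incubated with 1 μM biotin-JNK-IN-7 overnight at 4 °C then 2 h room temperature; streptavidin pull-down 2–3 h at 4 °C; bound JNK1/JNK2 detected by western blot.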
Target sequence in this assay (P45984 whole entry, looked up): as the sequence (P45984 whole entry) above

[11] = molecular target: T1, Mitogen-activated protein kinase 9; assay: Binding affinity to wild type N-terminal GST-tagged human recombinant JNK2 (1 to 364 residues) expressed in Escherichia coli in presence of ATP measured every 0.5 mins for 120 mins by fluorescence based analysis
Target sequence in this assay (P45984 whole entry, looked up): as the sequence (P45984 whole entry) above

[12] = tested on: MM1.S; assay: Antiproliferative activity against human MM1.S cells assessed as inhibition of cell growth rate measured after 72 hrs by CellTiter-Glo luminescent assay; type: functional
[13] = tested on: HAP1; assay: Antiproliferative activity against human HAP1 cells assessed as inhibition of cell growth incubated for 3 days in presence of VX745 by CellTiter-Glo luminescent assay; type: functional, cell-based; conditions: time 3.0 day
[14] = molecular target: T2, 1-phosphatidylinositol 3-phosphate 5-kinase (Homo sapiens, UniProt Q9Y2I7); assay: Inhibition of Nano-Luc fused PIKFYVE (unknown origin) expressed in HEK293T cells pretreated for 3 hrs followed by K8-tarcer addition and measured after 1 hr by NanoBRET assay; type: cell-based
[15] = molecular target: T2, 1-phosphatidylinositol 3-phosphate 5-kinase; assay: Inhibition of PIKFYVE in human MDA-MB-231 cells assessed as vacuole formation at 4 uM measured after 3 days by bright field microscopy; type: cell-based; conditions: time 3.0 day
Outline: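 MDA-MB-231 cells (DMEM, 10% FBS) seeded, next day treated with inhibitor or DMSO; after 3 days imaged by bright-field microscopy at 20× for vacuoles.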

Mitogen-activated protein kinase 8, sequence (P45983 whole entry): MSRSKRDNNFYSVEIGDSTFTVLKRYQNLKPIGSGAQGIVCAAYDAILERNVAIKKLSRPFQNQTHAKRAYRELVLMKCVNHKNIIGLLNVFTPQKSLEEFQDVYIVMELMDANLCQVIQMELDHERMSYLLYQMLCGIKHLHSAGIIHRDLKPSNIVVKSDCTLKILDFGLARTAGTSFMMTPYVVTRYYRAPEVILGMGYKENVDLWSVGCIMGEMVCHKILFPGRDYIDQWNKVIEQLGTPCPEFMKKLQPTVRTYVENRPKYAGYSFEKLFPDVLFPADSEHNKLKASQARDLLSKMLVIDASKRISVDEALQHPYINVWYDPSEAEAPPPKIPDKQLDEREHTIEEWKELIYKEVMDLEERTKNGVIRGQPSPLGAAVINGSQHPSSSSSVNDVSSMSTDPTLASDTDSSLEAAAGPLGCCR
T2 sequence (Q9Y2I7 whole entry, the tested form may be a part): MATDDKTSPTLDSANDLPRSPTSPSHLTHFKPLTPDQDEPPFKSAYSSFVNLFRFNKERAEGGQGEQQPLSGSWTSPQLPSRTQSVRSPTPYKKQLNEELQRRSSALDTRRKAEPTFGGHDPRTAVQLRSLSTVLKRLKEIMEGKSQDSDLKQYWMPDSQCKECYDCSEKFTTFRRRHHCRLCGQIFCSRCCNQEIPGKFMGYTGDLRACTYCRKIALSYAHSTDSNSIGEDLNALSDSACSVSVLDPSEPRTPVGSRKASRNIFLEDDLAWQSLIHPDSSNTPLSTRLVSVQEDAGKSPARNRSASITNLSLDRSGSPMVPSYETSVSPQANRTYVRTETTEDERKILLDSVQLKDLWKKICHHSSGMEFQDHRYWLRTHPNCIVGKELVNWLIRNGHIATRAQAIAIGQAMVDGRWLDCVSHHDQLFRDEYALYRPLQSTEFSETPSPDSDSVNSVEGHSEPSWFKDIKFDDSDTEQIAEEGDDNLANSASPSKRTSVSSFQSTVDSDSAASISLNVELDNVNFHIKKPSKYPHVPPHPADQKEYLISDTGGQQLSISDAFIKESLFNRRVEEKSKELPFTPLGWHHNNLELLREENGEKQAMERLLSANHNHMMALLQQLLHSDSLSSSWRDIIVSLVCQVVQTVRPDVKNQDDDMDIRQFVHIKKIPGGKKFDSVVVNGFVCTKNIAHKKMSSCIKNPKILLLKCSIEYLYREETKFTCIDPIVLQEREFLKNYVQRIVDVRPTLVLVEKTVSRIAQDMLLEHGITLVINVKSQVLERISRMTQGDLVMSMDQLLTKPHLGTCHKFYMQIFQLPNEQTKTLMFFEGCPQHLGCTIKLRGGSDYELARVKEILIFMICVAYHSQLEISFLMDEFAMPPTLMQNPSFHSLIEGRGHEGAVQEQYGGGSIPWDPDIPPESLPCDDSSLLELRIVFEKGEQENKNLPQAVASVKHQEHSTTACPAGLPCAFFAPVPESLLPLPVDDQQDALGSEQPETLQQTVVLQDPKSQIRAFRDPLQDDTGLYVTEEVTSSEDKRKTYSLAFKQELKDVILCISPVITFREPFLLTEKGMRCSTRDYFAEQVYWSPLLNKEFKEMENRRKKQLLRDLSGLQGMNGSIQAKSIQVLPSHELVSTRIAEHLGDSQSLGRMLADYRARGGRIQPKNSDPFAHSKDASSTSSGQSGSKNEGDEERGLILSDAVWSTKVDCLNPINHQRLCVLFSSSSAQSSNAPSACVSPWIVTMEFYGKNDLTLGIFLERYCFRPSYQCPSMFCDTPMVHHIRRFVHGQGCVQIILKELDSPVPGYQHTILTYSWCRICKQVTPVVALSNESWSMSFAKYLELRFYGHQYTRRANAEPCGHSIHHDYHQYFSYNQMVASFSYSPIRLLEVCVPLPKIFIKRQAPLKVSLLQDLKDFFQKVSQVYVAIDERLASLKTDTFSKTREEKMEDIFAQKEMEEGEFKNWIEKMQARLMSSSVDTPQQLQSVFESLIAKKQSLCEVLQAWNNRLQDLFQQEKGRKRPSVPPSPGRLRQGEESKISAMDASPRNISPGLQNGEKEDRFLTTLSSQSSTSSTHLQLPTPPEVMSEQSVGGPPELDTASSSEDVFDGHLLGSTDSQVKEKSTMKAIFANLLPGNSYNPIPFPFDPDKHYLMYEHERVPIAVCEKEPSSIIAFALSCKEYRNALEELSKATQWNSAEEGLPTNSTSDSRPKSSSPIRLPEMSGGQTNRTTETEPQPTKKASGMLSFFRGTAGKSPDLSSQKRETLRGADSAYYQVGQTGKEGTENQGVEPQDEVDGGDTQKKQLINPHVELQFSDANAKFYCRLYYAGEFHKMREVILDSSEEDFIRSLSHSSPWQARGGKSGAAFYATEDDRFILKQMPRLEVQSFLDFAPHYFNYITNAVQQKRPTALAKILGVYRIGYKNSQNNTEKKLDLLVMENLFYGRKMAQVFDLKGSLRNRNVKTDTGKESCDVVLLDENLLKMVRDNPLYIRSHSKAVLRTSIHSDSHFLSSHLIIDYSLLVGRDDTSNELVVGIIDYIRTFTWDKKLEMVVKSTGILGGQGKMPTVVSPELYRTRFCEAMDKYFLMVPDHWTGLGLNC

Structure (SMILES)	IC50 [1] [µM]	IC50 [2] [µM]	Ratio IC50 [3]	further results
CN(C)C/C=C/C(=O)Nc1ccc(C(=O)N2CC[C@H](Nc3ncc(Cl)c(-c4c(-c5ccccc5)nn5ccccc45)n3)C2)cc1	3.05	0.483	6	
O=c1ncn2nc(Sc3ccc(F)cc3F)ccc2c1-c1c(Cl)cccc1Cl [NEFLAMAPIMOD]				IC50 [4]: 10 µM
Cc1cc(NC(=O)c2cccc(NC(=O)/C=C/CN(C)C)c2)ccc1Nc1nccc(-c2cccnc2)n1				Activity [5]: inactive; Activity [6]: inactive; Activity [7]: inactive; Activity [8]: inactive; Activity [9]: inactive; Activity [10]: Active; Activity [11]: Active
Cc1cccn2nc(-c3ccccc3)c(-c3ccnc(N[C@H]4CCN(C(=O)c5ccc(NC(=O)/C=C/CN(C)C)cc5)C4)n3)c12			8	
O[C@H]1CC[C@H](Nc2ncc3nc(Nc4c(F)cc(F)cc4F)n([C@H]4CCOC4)c3n2)CC1 [TANZISERTIB]				Activity [12]: inactive; IC50 [4]: > 30 µM; Activity [13]: inactive
CN(C)CCCC(=O)Nc1ccc(C(=O)N2CC[C@H](Nc3nccc(-c4c(-c5ccccc5)nn5ccccc45)n3)C2)cc1				IC50 [14]: > 3 µM; inhibition [15]: inactive

More lines, main results first:

IC50 [1] [µM]	IC50 [2] [µM]	Structure (SMILES)	Ratio IC50 [3]	further results
0.067	0.004	CN(C)C/C=C/C(=O)Nc1ccc(C(=O)N2CC[C@H](Nc3nccc(-c4c(-c5ccc(F)cc5)nn5ccccc45)n3)C2)cc1	17	
0.074	0.004	CN(C)C/C=C/C(=O)Nc1ccc(C(=O)N2CC[C@H](Nc3nccc(-c4c(-c5cccc(Cl)c5)nn5ccccc45)n3)C2)cc1	19	
0.387	0.017	CN(C)C/C=C/C(=O)Nc1ccc(C(=O)N2CCCC[C@@H](Nc3nccc(-c4c(-c5ccccc5)nn5ccccc45)n3)C2)cc1	23	
0.475	0.044	CN(C)C/C=C/C(=O)Nc1ccc(C(=O)NC2CCCC(Nc3nccc(-c4c(-c5ccccc5)nn5ccccc45)n3)C2)cc1 (configuration not stated)	11	
0.062	0.007	CN(C)C/C=C/C(=O)Nc1ccc(C(=O)N2CC[C@H](Nc3nccc(-c4c(-c5ccc(Cl)cc5)nn5ccccc45)n3)C2)cc1	9	
0.256	0.028	CN(C)C/C=C/C(=O)Nc1ccc(C(=O)N2CCCC[C@H](Nc3nccc(-c4c(-c5ccccc5)nn5ccccc45)n3)C2)cc1	9	
0.01	0.002	CN(C)C/C=C/C(=O)Nc1ccc(C(=O)N2CC[C@@H](Nc3nccc(-c4c(-c5ccccc5)nn5ccccc45)n3)C2)cc1	5	
0.053	0.005	CN(C)C/C=C/C(=O)Nc1ccc(C(=O)N2CCC[C@H](Nc3nccc(-c4c(-c5ccccc5)nn5ccccc45)n3)C2)cc1	10	
0.47	0.017	CN(C)C/C=C/C(=O)Nc1ccc(C(=O)N2CCC[C@@H](Nc3nccc(-c4c(-c5ccccc5)nn5ccccc45)n3)C2)cc1	28	
0.018	0.001	Cc1ccc2c(-c3ccnc(N[C@H]4CCN(C(=O)c5ccc(NC(=O)/C=C/CN(C)C)cc5)C4)n3)c(-c3ccccc3)nn2c1	18	
